# Screens deposited in PubChem BioAssay by Broad Institute.
# esBAF inh: inhibitors of esBAF chromatin remodeling in mouse ES cells; Bmi1-luciferase knock-in reporter, 24 h; 100% = twice the neutral-well signal; reporter increase, % at 12.5 µM; AID 602393; actives 2% (n = 350,000); in the data active means activation above about 40%; inconclusive means no clear call, values can overlap the other calls;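 further: 0% = median of the plate's neutral control wells and 100% = double that signal; a rise in the Bmi1 reporter signal indicates esBAF inhibition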
# Env fusion inh: inhibitors of HIV Env-mediated cell fusion | inhibition, % at 12.3 µM | actives 1.1% (n = 360,000) | HeLa-JRFL Env/CEM21 cell fusion, luciferase | AID 651610;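 active means mean replicate inhibition score of at least 50 and every replicate individually at or above 50; inconclusive means only one of the two criteria met; inactive means mean below 50 and not all replicates reaching 50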;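 further: 0% = plate neutral controls and 100% = maraviroc near 300 nM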
# MITF act: MITF TRPM1 promoter activation in melanoma cells | SK-MEL-5 TRPM1-promoter luciferase, 24 h; % of positive control, neutral wells = 0 | activation, % at 12.5 µM | actives 0.75% (n = 300,000);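 active means mean activation of at least 80% with every replicate also reaching 80%; inconclusive means mean reaches 80% but some replicate falls short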;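 further: 0% = neutral control wells and 100% = parthenolide positive control wells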
# Wnt act: Wnt/beta-catenin pathway activation. Wnt/beta-catenin reporter cell assay, activator, plate reader. activation, % at 9.35 µM. actives 1.2% (n = 300,000). AID 743398; in the data active means activation above about 30%, passing the limit was not always enough; inconclusive means no clear call, values can overlap the other calls;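 further: 0% = neutral control wells and 100% = positive control wells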
# ERAP1 HTS inh: ERAP1 (human) enzyme inhibition. recombinant ERAP1, Leu-AMC fluorescence, 60 min. inhibition, % at 10.7 µM. actives 0.15% (n = 340,000). AID 652197;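 active means mean replicate inhibition of at least 30%, or all replicates individually reaching that 30% level; inactive means mean below 30% and not every replicate reaching it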;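 further: 0% = neutral control wells and 100% = L-leucinethiol positive control wells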
# Target sequence (Q9NZ08 whole entry, looked up): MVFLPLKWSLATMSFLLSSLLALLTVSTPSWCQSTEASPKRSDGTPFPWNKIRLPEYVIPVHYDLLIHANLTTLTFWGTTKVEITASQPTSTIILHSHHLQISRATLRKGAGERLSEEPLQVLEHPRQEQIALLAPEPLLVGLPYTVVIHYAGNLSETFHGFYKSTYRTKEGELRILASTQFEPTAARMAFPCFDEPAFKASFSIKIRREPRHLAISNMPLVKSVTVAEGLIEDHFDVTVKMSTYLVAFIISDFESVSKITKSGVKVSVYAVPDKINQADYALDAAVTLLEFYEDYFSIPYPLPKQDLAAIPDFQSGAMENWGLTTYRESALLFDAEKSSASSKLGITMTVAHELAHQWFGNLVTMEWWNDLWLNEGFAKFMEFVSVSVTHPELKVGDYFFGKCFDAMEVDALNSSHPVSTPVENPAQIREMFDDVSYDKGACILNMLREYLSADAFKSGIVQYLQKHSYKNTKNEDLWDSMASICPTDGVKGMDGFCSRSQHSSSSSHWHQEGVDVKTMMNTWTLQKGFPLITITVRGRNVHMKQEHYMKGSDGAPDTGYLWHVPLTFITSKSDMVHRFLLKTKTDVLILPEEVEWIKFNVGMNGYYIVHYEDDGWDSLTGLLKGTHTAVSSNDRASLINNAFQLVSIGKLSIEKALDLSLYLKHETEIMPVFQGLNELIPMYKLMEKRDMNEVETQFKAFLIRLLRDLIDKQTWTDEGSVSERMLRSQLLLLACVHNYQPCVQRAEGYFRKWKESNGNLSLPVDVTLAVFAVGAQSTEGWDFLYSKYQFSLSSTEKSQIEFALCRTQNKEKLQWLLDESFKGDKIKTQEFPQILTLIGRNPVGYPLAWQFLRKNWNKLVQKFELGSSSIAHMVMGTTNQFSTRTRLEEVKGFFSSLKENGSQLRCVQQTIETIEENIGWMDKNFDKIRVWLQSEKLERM
# Cneo AK release: Cryptococcus neoformans lysis via adenylate kinase release. actives 0.2% (n = 360,000). AID 651654. C. neoformans lysis, adenylate kinase release luminescence, 4 h; normalised: neutral wells 0, clomiphene wells 100. lysis activity, % at 15 µM;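 active means mean lysis activity across replicates of at least 80%, whatever share of replicates individually reach that level; inactive means mean lysis activity below 80%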
#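 Material: C. neoformans cells; Schedule: 4 h static compound exposure, 37 °C, read 1 h post-reagent; Measured by: adenylate kinase release luminescence; Read-out: signal increase indicating cell lysis; Controls: Clomiphene as positive lysis control.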
# * hit, by the source's call; i = inactive; ? = inconclusive; / = no result shown; ! = not confirmed by another sample; [ ] = remark or other dose. Compounds with a hit are over-represented: about 3.5% of the library has one in this group of screens.
SMILES,esBAF inh,Env fusion inh,MITF act,Wnt act,ERAP1 HTS inh,Cneo AK release
O=C(O)c1ccc(-c2nc(-c3ccc(Cl)cc3)cs2)cc1,/,-186,118*,-4,-1,/
CN(C)CC(=O)Nc1ccc2c(c1)[C@H]1C[C@H](CC(=O)NCc3cccc(F)c3)O[C@@H](CO)[C@H]1O2,1,64*[16.7 µM],/,/,0,-4
C[C@H](CO)N1C[C@H](C)[C@H](CN(C)Cc2ccncc2)Oc2ccc(NS(C)(=O)=O)cc2C1=O,2,-11[16.7 µM],/,/,0,-5
Cc1cccc(-c2nc(CS(=O)CC(=O)NC3CCCC3)c(C)o2)c1 (stereo unspecified),17,12,/,0,3,1
O=C(N/N=C/c1ccc(Br)s1)c1ccco1,/,-38,?,43*,3,/
Cc1nn(C)c(C)c1CN(C)S(=O)(=O)c1ccc2ccccc2c1,/,72*,-18,-16,/,-3
Cc1nc(COC(=O)c2c(C)nn(-c3ccccc3)c2C)cs1,58*,-31,86*,28,/,1
C[C@H](CO)N1C[C@H](C)[C@H](CN(C)S(=O)(=O)c2ccc(F)cc2)Oc2ccc(NC(=O)Cc3cn(C)c4ccccc34)cc2CC1=O,1,56*[16.7 µM],/,/,4,1
Cc1ccc(CSCCNC(=O)CN(c2cccc([N+](=O)[O-])c2)S(C)(=O)=O)cc1,/,55*,8,-2,-2,/
O=C1c2c(O)ccc(O)c2C(=O)c2c(NCCNCCO)ccc(NCCNCCO)c21,-83,58*,-85,-24,39*!,-1
Cc1cc(C(=O)Nc2cccc3c2O[C@H](CN(C)S(=O)(=O)c2cccs2)[C@@H](C)CN([C@@H](C)CO)C3=O)n(C)n1,-6,/,/,/,-1,-4
CC(C)c1ccc(NC(=O)c2snc3ccc(Cl)cc23)cc1,?,-53,120*,22,-4,/
Cc1ccc(/C=N/c2sc3c(c2C#N)CCCCC3)o1,4,/,25,/,/,0
COc1ccc2c3c([nH]c2c1)[C@H](CO)N(C(=O)c1cccnc1)CC31CCN(Cc2ccccc2)CC1,/,-16[16.7 µM],/,/,3,/
Cc1ccc(NC(=O)c2cc(C)on2)cc1,28,-67,97*,/,/,/
Cc1cccc(CSc2ccc(-c3ccco3)nn2)c1,50*,-23,34,-1,1,10
Cc1ccc(C2CN=NC23CCc2ccccc2C3=O)cc1 (stereo unspecified),48*,-1,7,3,/,-9
CCCC(=O)NC(c1cccs1)c1cc(Cl)c2cccnc2c1O (stereo unspecified),/,74*,-45,-6,-4,/
O=C(Cc1ccncc1)N1CC(=O)N2[C@@H](CO)[C@H](c3ccc(C4=CCCC4)cc3)[C@@H]2C1,/,/,/,/,-1,/
OC[C@H]1O[C@@H](n2cnc3c(Nc4ccccc4)ncnc32)[C@H](O)[C@@H]1O,36,-5,45,11,0,-2
COc1ccc(C2CC(C)(c3ccc(OC)cc3)Nc3ccccc3N2)cc1 (stereo unspecified),?,-147,/,49*,1,-6
Cc1cc(O)c(NC(=O)c2ccco2)cc1C,47*,-110,26,22,/,-1
Oc1c(-c2cc(-c3ccco3)[nH]n2)ccc2ccccc12,65*,-451,27,/,/,-4
COc1ccc(C(=O)/C=C/Nc2cccc(C)n2)cc1OC,47*,/,93*,/,/,0
CO[C@@H]1CN(C)C(=O)c2cc(NC(=O)C3CC3)ccc2OC[C@@H](C)N(C)C[C@@H]1C,-1,/,/,/,0,-16
SMILES,esBAF inh,Env fusion inh,MITF act,Wnt act,ERAP1 HTS inh,Cneo AK release
c1ccc(-c2noc(CCC3CCCC3)n2)cc1,?,-15,102*,6,1,-2
C=CCn1c(SCC(=O)NCCC2=CCCCC2)nc2ccc(Cl)cc2c1=O,-10,63*,/,-1,/,2
CCCNC(=O)N1[C@H](CNC(C)=O)[C@H](c2ccc(-c3ccccc3)cc2)[C@@H]1CO,1,/,/,/,/,6
CCS(=O)(=O)N1CC2(C1)[C@H](c1ccccc1)[C@@H](CO)N2C(=O)C1CC1,/,/,/,/,0,/
O=C(C[C@H]1C[C@@H]2c3cc(NS(=O)(=O)c4ccccc4)ccc3O[C@@H]2[C@H](CO)O1)N1CCCCC1,1,8[16.7 µM],/,/,0,-62
Nc1nn(-c2ccccc2)c(N)c1N=Nc1cccc(F)c1,/,-487,/,20,/,-3
CCN(CC)c1ccc(/C=N/n2nnnc2N)c(O)c1,44*,-169,20,/,/,-2
CCOc1ccc(N=C(/C(C(=O)C(=O)N2CCOCC2)=C(\O)c2ccccc2)c2ccccc2)cc1,68*,47,87*,10,2,-3
CC(C)NC(=O)N(C)C[C@@H]1OCCCC[C@H](C)Oc2ccc(NC(=O)CCC(F)(F)F)cc2C(=O)N([C@H](C)CO)C[C@H]1C,/,-2[16.7 µM],/,/,/,/
CSc1ccccc1OCc1cc(C(=O)N(C)Cc2nonc2C)no1,65*,-54,150*,21,5,0
CSCC[C@H](NC(=O)[C@@H]1Cc2ccccc2CN1)C(=O)NC1CCCCC1,/,3,-1,-2,-7,/
Cc1[nH]c2ccc(C(=O)NC3CCC(C)CC3)cc2c1C (stereo unspecified),56*,-32,85*,28,-1,-2
COc1ccc(-c2cc3onc(-c4c(Cl)cccc4Cl)c3c(=O)n2C)cc1,35,-37,20,6,-2,3
N#Cc1ccc(-c2ccc(OCC(=O)Nc3cccnc3)cc2)cc1,7,59*,13,1,0,7
Cc1ccc(S(=O)(=O)N2CCN(C(=O)CCCOc3ccc(Cl)cc3C)CC2)cc1,0,15,6,-5,-2,/
CO[C@H]1CN(C)C(=O)c2ccc(NS(=O)(=O)c3ccccc3C)cc2OC[C@@H](C)N(C)C[C@@H]1C,0,12[16.7 µM],/,/,2,1
CNC[C@H]1Oc2c(NC(=O)c3cnccn3)cccc2C(=O)N([C@@H](C)CO)C[C@@H]1C,1,3[16.7 µM],/,/,-1,-2
COc1ccc(/C(N)=N/OC(=O)C2CCCCC2)cc1,61*,i,47,40*,1,-2
Cc1noc(C(=O)Nc2cc(Cl)ccc2O)c1Cl,3,-7,-16,0,0,0
CC(=O)Nc1ccc(NC(=O)CN(c2ccccc2Cl)S(C)(=O)=O)cc1,-2,-21,5,40*,/,-9
C[C@H](CO)N1C[C@H](C)[C@@H](CN(C)Cc2ccc(-c3ccccc3)cc2)Oc2ccc(NC(=O)Nc3cccc4ccccc34)cc2C1=O,1,/,/,/,4,32
CCCC(=O)Nc1ccc2c(c1)OC[C@H](C)N(Cc1ccccn1)C[C@H](C)[C@H](OC)CN(C)C2=O,1,1[16.7 µM],/,/,13,113*
CNC[C@@H]1Oc2ccc(NC(=O)CCN3CCOCC3)cc2C(=O)N([C@H](C)CO)C[C@@H]1C,-5,-14[16.7 µM],/,/,1,-5
Cc1cccc(-n2ncc3c(NCc4ccco4)ncnc32)c1,82*,/,47,/,/,-10
C[C@H]1CCCCO[C@H](CN(C)C(=O)Cc2ccccc2)[C@@H](C)CN([C@@H](C)CO)C(=O)c2cc(NC(=O)Nc3ccccc3)ccc2O1,-1,14[16.7 µM],/,/,-1,3
CCC1CCc2c(sc(NC(=O)c3cccnc3)c2C(N)=O)C1 (stereo unspecified),38*,-4,43,-5,-3,-10
Nc1nnc(CC(=O)N/N=C/c2ccc(-c3cccc(C(=O)O)c3)o2)s1,/,7,8,38*,1,1
